# Assay outcomes deposited in PubChem BioAssay by Broad Institute.
# ERp5 block – inhibitors of human ERp5 | ERp5 insulin aggregation, absorbance 650 nm, 90 min | inhibition, % at 9.99 µM | actives 0.05% (n = 350,000) | Q15084;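 active = mean replicate inhibition above about 25%, with every replicate also reaching it, limit read from the data, passing the limit was not always enough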
# Env fusion inh – blocks HIV Env-driven cell-cell fusion; actives 1.1% (n = 360,000); AID 651610; HeLa-JRFL Env/CEM21 cell fusion, luciferase; inhibition, % at 12.3 µM;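 active = mean replicate inhibition score of at least 50 and every replicate individually at or above 50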
# FN deposit inh – fibronectin deposition inhibition. AH1F fibroblasts, Alexa488-fibronectin deposition fluorescence, overnight. inhibition, % at 12.6 µM. actives 0.086% (n = 350,000);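 active = mean inhibition across replicates of 30% or more, regardless of how many single replicates reach that level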
#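 Material – AH1F fibroblast monolayer, labelled fibronectin deposition · Reagent – labelled fibronectin 24 nM · Timing – 1 h adhesion, overnight exposure · Measured by – fluorescence at 485 nm excitation, 525 nm emission · Read-out – inhibition of fibronectin deposition signal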
# Ecoli rRNA inh – inhibitors of bacterial rRNA selective over humanized ribosomes. GFP signal change (wild-type ribosome), % (test concentration not listed). E. coli WT GFP vs humanized-ribosome RFP mutants, fluorescence, 24 h; active compounds read low; DMSO median 0, no signal -100. AID 720706. actives 1.6% (n = 350,000);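 active = significant combined selectivity score with lowered wild-type GFP, culture density cut under 30%, mutant RFP and density less affected; inactive = any of these conditions unmet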
# PDI turbidity – PDI (human) enzyme inhibition | inhibition, % at 10 µM | PDI insulin aggregation turbidity, A650, 90 min | P07237 | actives 0.052% (n = 350,000);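 active = mean inhibition across replicates of 30% or more, whatever share of single replicates reach that level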
# Target sequence (P07237 whole entry, looked up): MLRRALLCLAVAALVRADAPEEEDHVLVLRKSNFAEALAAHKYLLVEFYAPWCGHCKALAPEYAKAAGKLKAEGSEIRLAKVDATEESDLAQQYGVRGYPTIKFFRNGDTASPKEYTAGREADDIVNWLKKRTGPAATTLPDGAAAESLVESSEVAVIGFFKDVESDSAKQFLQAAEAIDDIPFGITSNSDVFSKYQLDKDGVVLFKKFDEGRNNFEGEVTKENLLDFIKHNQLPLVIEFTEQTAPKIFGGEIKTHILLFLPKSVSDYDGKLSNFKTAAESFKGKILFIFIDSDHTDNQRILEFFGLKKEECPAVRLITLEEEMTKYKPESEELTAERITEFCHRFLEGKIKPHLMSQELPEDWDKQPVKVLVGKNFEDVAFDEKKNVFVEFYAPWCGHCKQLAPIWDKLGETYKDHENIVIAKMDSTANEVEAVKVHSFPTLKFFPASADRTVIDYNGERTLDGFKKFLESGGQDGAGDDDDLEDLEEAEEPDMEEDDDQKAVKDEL
# PvdQ inh – blocks Pseudomonas aeruginosa PvdQ acylase activity; inhibition, % at 10 µM; AID 488965; actives 0.063% (n = 340,000); purified PvdQ acylase, fluorescence plate reader; in the data active = inhibition above about 30%, passing the limit was not always enough
# A number is an active result; - = inactive; . = not tested or not shown; [ ] = remark or other dose. Sampled rows, rich in hits. Any-hit rate of the full collection: about 2.2%.
SMILES,ERp5 block,Env fusion inh,FN deposit inh,Ecoli rRNA inh,PDI turbidity,PvdQ inh
CC(C)NC(=O)Nc1ccc2c(c1)CC(=O)N([C@@H](C)CO)C[C@H](C)[C@@H](CN(C)S(=O)(=O)c1cccs1)O2,-,-,-,-,.,.
O=C(NNC(=S)NC(=O)c1ccccc1[N+](=O)[O-])c1ccccc1[N+](=O)[O-],-,.,.,-25.6,-,-
O=C(C[C@@H]1C=C[C@H](NC(=O)C2CC2)[C@@H](CO)O1)NC1CCC1,-,-,-,-,.,.
CCCc1cc(C(=O)Nc2cc(OC)ccc2OC)cs1,-,-,-,-32,-,-
Cc1ccc(S(=O)(=O)N(C)C[C@@H]2OCCCC[C@@H](C)Oc3ccc(NC(=O)Nc4ccc(C(F)(F)F)cc4)cc3C(=O)N([C@H](C)CO)C[C@H]2C)cc1,-,56.6[16.7 µM],-,-,.,.
CCc1nc2ccc(C(=O)N3CCN(c4ccc([N+](=O)[O-])cc4)CC3)cc2nc1CC,-,-,-,-23,-,-
Nc1cccn2c(-c3ccc(Cl)c(Cl)c3)cnc12,-,-,-,-26.1,-,-
O=C(O)c1[nH]c2ccc(Cl)cc2c1CCN1C(=O)c2ccccc2C1=O,-,-,-,-,-,-
CCOc1ccc(N=Nc2ccc(O)c3ncccc23)cc1,-,-,-,-,-,-
COc1ccc(C(=O)NC(=S)Nc2ccc(CN3CCOCC3)cc2)cc1Br,-,-,-,-21.5,-,-
CCOc1ccccc1C1NC(=O)NC(C)=C1C(=O)OCc1ccccc1 (configuration not stated),-,-,-,-,-,-
CNC[C@@H]1Oc2ccc(NC(C)=O)cc2C(=O)N(C)C[C@H]1C,.,.,.,-,.,.
COc1ccc(OC)c(NC(=O)COC(=O)c2c3c(nc4ccccc24)CCCC3)c1,-,.,.,-27.5,-,-
O=C(c1ccsc1)N1CCCC(Nc2cccc(F)c2)C1 (configuration not stated),-,-,-,-,-,-
COc1ccc(Cc2nnc(SCC(=O)NC3(C#N)CCCCC3)n2N)cc1,25.0,-,-,-,-,-
O=C1NC[C@@H](CCCCN2C[C@H](Cc3ccc(O)cc3)N(Cc3ccccc3)C(=O)C2=O)N(CCc2ccc(O)cc2)C1=O,-,57.3,-,-,.,.
CC(C)C[C@H]1CNC(=S)N1CC1CCCN1C[C@H](Cc1ccc(O)cc1)N1C[C@H](Cc2ccccc2)N(CC2CCCCCC2)C1=S (some centres not stated),-,58,-,-,-,-
CN(CCOc1ccccc1)C(=O)c1ccc(OC2CCN(C(=O)C3CC3)CC2)cc1,-,-,-,-18.6,-,-
C[C@@H]1CN([C@@H](C)CO)C(=O)c2cccc(NC(=O)Nc3ccc(F)cc3)c2O[C@@H]1CN(C)C,-,.,-,-,.,.
CN1/C(=C\C(=O)COC(=O)c2nccnc2N)C(C)(C)c2ccccc21,-,58.5,-,-,-,-
COc1ccccc1C(CCNCc1ccc(N(C)C)cc1)c1ccc(OC(C)C)cc1 (configuration not stated),-,55.3,-,-,-,-
O=C(O)c1ccc(S(=O)(=O)Nc2ccc(O)c(Sc3nc4ccccc4s3)c2)cc1,-,-,-,-23.4,-,-
COc1ccc(-c2noc(C3CCCN(C(=O)c4ccccc4)C3)n2)cc1 (configuration not stated),-,-,-,-,-,-
C=CCn1c(COc2ccccc2)nc2ccccc21,-,-,-,-27,-,-
COc1ccc2nc(C)cc(Sc3nc4ccccc4s3)c2c1,-,58,.,-,-,-
SMILES,ERp5 block,Env fusion inh,FN deposit inh,Ecoli rRNA inh,PDI turbidity,PvdQ inh
CC(C)CC(N)c1csc(NC(=O)NCCc2ccccc2)n1 (configuration not stated),-,-,.,-,-,.
COc1ccc(C(C(=O)NC(C)(C)C)N(Cc2ccccc2)C(=O)CCC(=O)Nc2cc(C)on2)cc1 (configuration not stated),-,-,-,-,-,-
CC1(Cc2cccc(F)c2)C(=O)Nc2ccc(S(=O)(=O)NC3CCCCC3)cc21 (configuration not stated),-,58,-,-,-,.
C[C@@H]1CN([C@H](C)CO)S(=O)(=O)c2ccc(C#CC3CCCC3)cc2O[C@@H]1CN(C)C(=O)c1cccc(F)c1,.,-,.,-,.,.
COc1ccc(CNCCC(c2ccc(OC(C)C)cc2)c2ccccc2OC)cc1OC (configuration not stated),-,-,-,-,-,-
CCCC(=O)Nc1ccc2c(c1)C(=O)N(C)C[C@H](OC)[C@H](C)CN(C)[C@@H](C)CO2,-,-,.,-,.,.
O=C1CCC/C(=N\NC(=O)c2ccc(CSc3cccc4cccnc34)cc2)C1,-,-,-,-20.6,-,-
CSc1nc(Cl)cc(Nc2ccccc2N)n1,-,79,-,-23,-,-
C[C@H]1CCCCO[C@H](CN(C)Cc2ccc(C(F)(F)F)cc2)[C@@H](C)CN([C@@H](C)CO)C(=O)c2cc(NC(=O)Nc3ccc4c(c3)OCO4)ccc2O1,-,60[16.7 µM],.,-,.,.
CC(C)NC(=O)Nc1ccc2c(c1)C(=O)N([C@@H](C)CO)C[C@@H](C)[C@H](CN(C)C(=O)c1ccncc1)OCCCC[C@@H](C)O2,-,-,-,-,.,.
CCC1CCCCN1S(=O)(=O)c1ccc(NC(=O)c2nc(S(C)(=O)=O)ncc2Cl)cc1 (configuration not stated),-,-,39.2,-28.8,-,-
Cc1noc(C)c1NC(=O)Nc1ccc2c(c1)CC(=O)N([C@@H](C)CO)C[C@H](C)[C@H](CN(C)S(=O)(=O)c1cn(C)cn1)O2,.,-,-,-,.,.
N#Cc1cc([N+](=O)[O-])ccc1N1CCCC1,-,-,-,-,-,89
CCOC(=O)c1cnc(-n2nc(C)cc2C)nc1NC1CCCCC1,.,105.2,.,.,-,-
O=C(C[C@@H]1CC[C@@H](NC(=O)c2cccc(F)c2)[C@H](CO)O1)NCCN1CCCC1,-,-,-,-,.,.
CCOC(=O)[C@@H]1[C@H]2COc3ccc(Br)cc3[C@@H]2N2C(=O)N(c3ccc(C(F)(F)F)cc3)C(=O)[C@@]12C,-,66.2,-,-,-,-
C[C@@H]1CN([C@@H](C)CO)C(=O)Cc2cc(NC(=O)c3ccncc3)ccc2O[C@H]1CN(C)C(=O)Nc1ccccc1,-,.,.,-,.,.
Cc1cc(C)c2nc(N3CCC(C(=O)N4CCN(c5ncccn5)CC4)CC3)sc2c1,.,.,.,.,-,-
CCn1c(SCc2ccc(F)cc2)nc2c(c1=O)SCC2,-,-,-,-31,-,-
O=C(Nc1ccc(NC(=O)c2cccs2)cc1)c1ccc2c(c1)OCO2,-,-,-,-,-,-
O=C1C(=O)N(c2nccs2)C(c2ccccc2F)/C1=C(\O)c1ccc2c(c1)OCCO2 (configuration not stated),-,59.2,-,-,-,-
